From paper PMC6955635 (Drug Design, Development and Therapy, 2020)

Columns and labels:
[1] = Pharmacokinetics, plasma AM, multiple-dose administration study; assay type: in vivo, human; conditions: for half-life: T1/2 (terminal plasma elimination half-life), Phoenix WinNonlin; for half-life / Tmax: multiple administration, 8-h iv infusion 15 ng/kg/min per day for 7 days, mean ± SD; for Tmax: Tmax (time to maximum measured plasma concentration)
healthy males [2] = assay: Adverse events, multiple-dose administration study; assay type: in vivo, human
[3] = tested on: normotensive and hypertensive patients; conditions: 30 ng/kg/min, after 90 min of intravenous infusion; cited from earlier work
healthy males [4] = assay: Clinical laboratory tests; assay type: in vivo, human; conditions: all AM doses, single- and multiple-dose studies
healthy males [5] = assay: Adverse events, single-dose administration study; assay type: in vivo, human; conditions: single 12-h iv infusion, n = 6, number of subjects (%)
Summary of the method: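 Randomized, double-blind, dose-escalation study in healthy Japanese men: 8 per group, 1:3 placebo (D-mannitol) versus test compound at 3, 9 or 15 ng/kg/min. Single continuous IV infusion over 12 h (±30 min), hospitalized from the day before to the day after. Each escalation followed safety review of the next-day results. AEs were monitored throughout, plus vital signs, labs, physical exams and 12-lead ECG at set times. Monitor ECG ran to 24 h post-dose.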

[6] = Pharmacokinetics, plasma AM, single-dose administration study; assay type: in vivo, human; conditions: for AUC(0-t) / Cmax / Tmax / half-life: male, human, plasma, iv
[7] = male, human, plasma, iv, 15 ng/kg/min, Day 1
[8] = male, human, plasma, iv, 15 ng/kg/min, Day 7

In the case of `CC[C@H](C)[C@H](NC(=O)[C@H](CCC(N)=O)NC(=O)[C@H](Cc1c[nH]cn1)NC(=O)[C@H](C)NC(=O)[C@H](CC(C)C)NC(=O)[C@H](CCCCN)NC(=O)[C@H](CCC(N)=O)NC(=O)[C@@H](NC(=O)[C@@H](NC(=O)[C@@H]1CSSC[C@H](NC(=O)CNC(=O)[C@H](Cc2ccccc2)NC(=O)[C@H](CO)NC(=O)[C@H](CCCNC(=N)N)NC(=O)[C@H](CC(C)C)NC(=O)CNC(=O)[C@H](CCC(N)=O)NC(=O)[C@H](Cc2ccccc2)NC(=O)[C@H](CC(N)=O)NC(=O)[C@H](CC(N)=O)NC(=O)[C@H](CCSC)NC(=O)[C@H](CO)NC(=O)[C@H](CCC(N)=O)NC(=O)[C@H](CCCNC(=N)N)NC(=O)[C@@H](N)Cc2ccc(O)cc2)C(=O)N[C@@H](CCCNC(=N)N)C(=O)N[C@@H](Cc2ccccc2)C(=O)NCC(=O)N[C@@H]([C@@H](C)O)C(=O)N1)[C@@H](C)O)C(C)C)C(=O)N[C@@H](Cc1ccc(O)cc1)C(=O)N[C@@H](CCC(N)=O)C(=O)N[C@@H](Cc1ccccc1)C(=O)N[C@H](C(=O)N[C@@H](CC(=O)O)C(=O)N[C@@H](CCCCN)C(=O)N[C@@H](CC(=O)O)C(=O)N[C@@H](CCCCN)C(=O)N[C@@H](CC(=O)O)C(=O)N[C@@H](CC(N)=O)C(=O)N[C@H](C(=O)N[C@@H](C)C(=O)N1CCC[C@H]1C(=O)N[C@@H](CCCNC(=N)N)C(=O)N[C@@H](CO)C(=O)N[C@@H](CCCCN)C(=O)N[C@H](C(=O)N[C@@H](CO)C(=O)N1CCC[C@H]1C(=O)N[C@@H](CCC(N)=O)C(=O)NCC(=O)N[C@@H](Cc1ccc(O)cc1)C(N)=O)[C@@H](C)CC)C(C)C)[C@@H](C)O` [Adrenomedullin], the “Accumulation of plasma AM” value ([1]; after the end of the 7-day AM administration, 15 ng/kg/min 8 h per day) is reported as “accumulation was not observed”, the Cmax ([1]; male, human, plasma, iv, 15 ng/kg/min) is reported as 0.0479 ± 0.0109 ng/mL and the half-life [1, 7] is reported as 0.45 ± 0.66 h. For the same molecule, the half-life [1, 8] was 0.17 ± 0.07 h, the Tmax [1, 7] was 7.2 ± 1.1 h and the Tmax [1, 8] was 6.8 ± 1.1 h. For the same molecule, the “ECG abnormalities, including monitor ECG” value (healthy males [2]; 15 ng/kg/min 8 h per day for 7 days) was “not reported”, the “Withdrawal from the study due to headache” value (healthy males [2]; AM 15 ng/kg/min group, n = 6) was “one withdrawal” and the “Effect on BP” value [3] was “clear decrease in BP”. For the same molecule, the “Changes in clinical laboratory test values” (healthy males [4]) was “no changes due to the direct effect of AM”, the Any adverse event (healthy males [5]; high dose 15 ng/kg/min) was 2(33.3%) and the Deaths (healthy males [5]; high dose 15 ng/kg/min) was 0. The “Diarrhea (gastrointestinal disorders)” value (healthy males [5]; high dose 15 ng/kg/min) was 0, the “Headache (nervous system disorders)” value (healthy males [5]; high dose 15 ng/kg/min) was 1(16.7%) and the “Palpitations (cardiac disorders)” value (healthy males [5]; high dose 15 ng/kg/min) was 0. For the same molecule, the Serious adverse events (healthy males [5]; high dose 15 ng/kg/min) was 0, the Severe adverse events (healthy males [5]; high dose 15 ng/kg/min) was 0 and the Treatment-related adverse events (healthy males [5]; high dose 15 ng/kg/min) was 2(33.3%). The “Wenckebach type atrioventricular block (cardiac disorders)” value (“Wenckebach type atrioventricular block” below) (healthy males [5]; high dose 15 ng/kg/min) was 1(16.7%), the Any adverse event (healthy males [5]; low dose 3 ng/kg/min) was 0 and the Deaths (healthy males [5]; low dose 3 ng/kg/min) was 0. For the same molecule, the “Diarrhea (gastrointestinal disorders)” value (healthy males [5]; low dose 3 ng/kg/min) was 0, the “Headache (nervous system disorders)” value (healthy males [5]; low dose 3 ng/kg/min) was 0 and the “Palpitations (cardiac disorders)” value (healthy males [5]; low dose 3 ng/kg/min) was 0. It also gave a Serious adverse events (healthy males [5]; low dose 3 ng/kg/min) of 0, a Severe adverse events (healthy males [5]; low dose 3 ng/kg/min) of 0 and a Treatment-related adverse events (healthy males [5]; low dose 3 ng/kg/min) of 0. The “Wenckebach type atrioventricular block” value (healthy males [5]; low dose 3 ng/kg/min) was 0, the Any adverse event (healthy males [5]; medium dose 9 ng/kg/min) was 3(50.0%) and the Deaths (healthy males [5]; medium dose 9 ng/kg/min) was 0. For the same molecule, the “Diarrhea (gastrointestinal disorders)” value (healthy males [5]; medium dose 9 ng/kg/min) was 0, the “Headache (nervous system disorders)” value (healthy males [5]; medium dose 9 ng/kg/min) was 1(16.7%) and the “Palpitations (cardiac disorders)” value (healthy males [5]; medium dose 9 ng/kg/min) was 0. For the same molecule, the Serious adverse events (healthy males [5]; medium dose 9 ng/kg/min) was 0, the Severe adverse events (healthy males [5]; medium dose 9 ng/kg/min) was 0 and the Treatment-related adverse events (healthy males [5]; medium dose 9 ng/kg/min) was 3(50.0%). The “Wenckebach type atrioventricular block” value (healthy males [5]; medium dose 9 ng/kg/min) was 2(33.3%), the “Increase of Cmax compared to the basal concentration of AM” value ([6]; high-dose AM group (15 ng/kg/min), single 12-h iv infusion) was “sevenfold” and the AUC(0-t) ([6]; 3 ng/kg/min) was 0.163 ± 0.0212 ng·h/mL. For the same molecule, the Cmax ([6]; 3 ng/kg/min) was 0.01 ± 0.0011 ng/mL, the Tmax ([6]; 3 ng/kg/min) was 9.3 ± 4.7 h and the half-life ([6]; 3 ng/kg/min) was 1.04 ± 0.92 h. For the same molecule, the AUC(0-t) ([6]; 9 ng/kg/min) was 0.295 ± 0.0521 ng·h/mL, the Cmax ([6]; 9 ng/kg/min) was 0.0255 ± 0.0037 ng/mL and the Tmax ([6]; 9 ng/kg/min) was 10.7 ± 1.6 h. For the same molecule, the half-life ([6]; 9 ng/kg/min) was 0.3 ± 0.2 h, the AUC(0-t) ([6]; 15 ng/kg/min) was 0.532 ± 0.0915 ng·h/mL and the Cmax ([6]; 15 ng/kg/min) was 0.0504 ± 0.0093 ng/mL. For the same molecule, the Tmax ([6]; 15 ng/kg/min) was 10 ± 2.2 h and the half-life ([6]; 15 ng/kg/min) was 0.23 ± 0.15 h.
